Test results published in ChEMBL document CHEMBL1126631, “Synthesis and biological activities of angiotensin II, Sarilesin, and Sarmesin analogues containing Aze or Pip at position 7” (J Med Chem, 1993).

The compounds below were run against T1, Angiotensin II receptor (Rattus norvegicus, UniProt P29089+P25095+P35351) (assay: Antagonistic activity (pA2) was determined as the negative logarithm of the concentration required to reduce the response to an EC50 dose of ANG II to the response to half the EC50.).
T1 sequence (P29089 whole entry): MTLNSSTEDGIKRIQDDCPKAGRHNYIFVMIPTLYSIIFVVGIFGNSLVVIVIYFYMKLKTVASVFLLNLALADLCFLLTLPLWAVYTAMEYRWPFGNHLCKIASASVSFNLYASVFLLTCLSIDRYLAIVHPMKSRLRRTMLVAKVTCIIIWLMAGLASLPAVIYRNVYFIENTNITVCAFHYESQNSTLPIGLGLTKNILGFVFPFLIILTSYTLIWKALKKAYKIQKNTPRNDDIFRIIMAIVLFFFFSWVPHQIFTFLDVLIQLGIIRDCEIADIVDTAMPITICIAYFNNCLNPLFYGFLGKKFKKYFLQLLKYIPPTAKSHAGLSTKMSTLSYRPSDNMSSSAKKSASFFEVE
T1 sequence (P25095 whole entry): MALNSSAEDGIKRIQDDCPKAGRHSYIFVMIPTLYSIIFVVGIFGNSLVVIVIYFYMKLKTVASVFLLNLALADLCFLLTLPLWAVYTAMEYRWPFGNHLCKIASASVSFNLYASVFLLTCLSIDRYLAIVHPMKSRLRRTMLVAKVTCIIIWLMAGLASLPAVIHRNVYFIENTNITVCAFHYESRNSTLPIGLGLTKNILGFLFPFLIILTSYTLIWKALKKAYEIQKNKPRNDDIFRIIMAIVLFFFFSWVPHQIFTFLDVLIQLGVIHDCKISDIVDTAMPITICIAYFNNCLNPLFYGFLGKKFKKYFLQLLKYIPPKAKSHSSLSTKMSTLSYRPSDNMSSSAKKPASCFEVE
T1 sequence (P35351 whole entry): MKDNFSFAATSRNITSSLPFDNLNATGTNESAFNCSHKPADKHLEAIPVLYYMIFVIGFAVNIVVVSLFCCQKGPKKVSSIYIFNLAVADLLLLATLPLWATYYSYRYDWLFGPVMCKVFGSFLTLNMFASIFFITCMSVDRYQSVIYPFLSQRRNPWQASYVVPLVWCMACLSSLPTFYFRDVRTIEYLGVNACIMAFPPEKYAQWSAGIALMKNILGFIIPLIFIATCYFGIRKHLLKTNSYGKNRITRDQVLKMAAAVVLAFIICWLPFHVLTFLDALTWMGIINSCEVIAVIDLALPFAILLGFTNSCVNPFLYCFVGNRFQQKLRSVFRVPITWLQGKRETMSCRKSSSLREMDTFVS
Assay type: functional
Outline: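 Isolated uterine horns (defatted) from diethylstilbestrol-primed virgin Sprague–Dawley rats (150–250 g), held under 1-g tension in a 3-mL bath of 150 mM NaCl, 5.6 mM KCl, 0.18 mM NaHCO3, 1.4 mM glucose, pH 7.0, oxygenated. Isotonic contractions recorded. Human ANGII as standard; values are means of the stated number of experiments.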

Point of comparison: CC[C@H](C)[C@H](NC(=O)[C@@H]1CCN1C(=O)[C@H](Cc1c[nH]cn1)NC(=O)[C@@H](NC(=O)[C@H](Cc1ccc(O)cc1)NC(=O)[C@@H](NC(=O)[C@H](CCCN=C(N)N)NC(=O)CNC)C(C)C)[C@@H](C)CC)C(=O)O, pA2 7.9. Against it:
- CC[C@H](C)[C@H](NC(=O)[C@@H]1CCCCN1C(=O)[C@H](Cc1c[nH]cn1)NC(=O)[C@@H](NC(=O)[C@H](Cc1ccc(O)cc1)NC(=O)[C@@H](NC(=O)[C@H](CCCN=C(N)N)NC(=O)CNC)C(C)C)[C@@H](C)CC)C(=O)O — higher, 8.3
- CC[C@H](C)[C@H](NC(=O)[C@@H]1CCN1C(=O)[C@H](Cc1c[nH]cn1)NC(=O)[C@@H](NC(=O)[C@H](Cc1ccc(O)cc1)NC(=O)[C@@H](NC(=O)[C@H](CCCN=C(N)N)NC(=O)C(C)(C)N)C(C)C)[C@@H](C)CC)C(=O)O — lower, 7.1
- CC[C@H](C)[C@H](NC(=O)[C@H](Cc1ccc(OC)cc1)NC(=O)[C@@H](NC(=O)[C@H](CCCN=C(N)N)NC(=O)CNC)C(C)C)C(=O)N[C@@H](Cc1c[nH]cn1)C(=O)N1CCC[C@H]1C(=O)N[C@@H](Cc1ccccc1)C(=O)O — lower, 7.7
- CC[C@H](C)[C@H](NC(=O)[C@H](Cc1ccc(OC)cc1)NC(=O)[C@@H](NC(=O)[C@H](CCCN=C(N)N)NC(=O)CNC)C(C)C)C(=O)N[C@@H](Cc1c[nH]cn1)C(=O)N1CC[C@H]1C(=O)N[C@@H](Cc1ccccc1)C(=O)O — lower, 7.4
- CC[C@H](C)[C@H](NC(=O)[C@H](Cc1ccc(OC)cc1)NC(=O)[C@@H](NC(=O)[C@H](CCCN=C(N)N)NC(=O)CNC)C(C)C)C(=O)N[C@@H](Cc1c[nH]cn1)C(=O)N1CCCC[C@H]1C(=O)N[C@@H](Cc1ccccc1)C(=O)O — lower, 6.5
- CC[C@H](C)[C@H](NC(=O)[C@@H]1CCCCN1C(=O)[C@H](Cc1c[nH]cn1)NC(=O)[C@@H](NC(=O)[C@H](Cc1ccc(O)cc1)NC(=O)[C@@H](NC(=O)[C@H](CCCN=C(N)N)NC(=O)C(C)(C)N)C(C)C)[C@@H](C)CC)C(=O)O — lower, 7.6

CC[C@H](C)[C@H](NC(=O)[C@H](Cc1ccc(OC)cc1)NC(=O)[C@@H](NC(=O)[C@@H](N)CCCN=C(N)N)C(C)C)C(=O)N[C@@H](Cc1c[nH]cn1)C(=O)N1CC[C@H]1C(=O)N[C@@H](Cc1ccccc1)C(=O)O was tested, and the pA2 was < 5.
In the case of CC[C@H](C)[C@H](NC(=O)[C@H](Cc1ccc(OC)cc1)NC(=O)[C@@H](NC(=O)[C@@H](N)CCCN=C(N)N)C(C)C)C(=O)N[C@@H](Cc1c[nH]cn1)C(=O)N1CCCC[C@H]1C(=O)N[C@@H](Cc1ccccc1)C(=O)O, the pA2 is reported as < 5.

Each compound was assayed against Angiotensin II receptor (Rattus norvegicus) (UniProt P29089+P25095+P35351) (assay: Evaluated for its agonistic activity using rat uterus bioassay in Dawley rats (% of ANG II)).
Assay type: functional, tissue-based
Outline: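 Defatted uterine horns from diethylstilbestrol-primed virgin Sprague–Dawley rats (150–250 g), suspended under 1-g tension in a 3-mL oxygenated bath (150 mM NaCl, 5.6 mM KCl, 0.18 mM NaHCO3, 1.4 mM glucose, pH 7.0). Isotonic contractions recorded; activity found by matching the response to an equivalent human ANGII response. Values are means of the stated number of experiments.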

Point of comparison: CC[C@H](C)[C@H](NC(=O)[C@H](Cc1ccc(O)cc1)NC(=O)[C@@H](NC(=O)[C@H](CCCN=C(N)N)NC(=O)C(C)(C)N)C(C)C)C(=O)N[C@@H](Cc1c[nH]cn1)C(=O)N1CCC1C(=O)N[C@@H](Cc1ccccc1)C(=O)O (stereo not given in full), Agonist activity 34. Against it:
- CC[C@H](C)[C@H](NC(=O)[C@H](Cc1ccc(O)cc1)NC(=O)[C@@H](NC(=O)[C@H](CCCN=C(N)N)NC(=O)CNC)C(C)C)C(=O)N[C@@H](Cc1c[nH]cn1)C(=O)N1CCC[C@H]1C(=O)N[C@@H](Cc1ccccc1)C(=O)O — higher, 160
- CC[C@H](C)[C@H](NC(=O)[C@H](Cc1ccc(O)cc1)NC(=O)[C@@H](NC(=O)[C@H](CCCN=C(N)N)NC(=O)C(C)(C)N)C(C)C)C(=O)N[C@@H](Cc1c[nH]cn1)C(=O)N1CCCC[C@@H]1C(=O)N[C@@H](Cc1ccccc1)C(=O)O — higher, 65
- CC[C@@H](C)[C@H](NC(=O)[C@H]1CCCCN1C(=O)[C@H](Cc1c[nH]cn1)NC(=O)[C@@H](NC(=O)[C@H](Cc1ccc(O)cc1)NC(=O)[C@@H](NC(=O)[C@H](CCCN=C(N)N)NC(=O)C(C)(C)N)C(C)C)[C@@H](C)CC)C(=O)O — lower, < 0.1
- CC[C@H](C)[C@H](NC(=O)[C@H](Cc1ccc(O)cc1)NC(=O)[C@@H](NC(=O)[C@H](CCCN=C(N)N)NC(=O)CNC)C(C)C)C(=O)N[C@@H](Cc1c[nH]cn1)C(=O)N1CCC1C(=O)N[C@@H](Cc1ccccc1)C(=O)O (stereo not given in full) — higher, 98
- CC[C@@H](C)[C@H](NC(=O)C1CCN1C(=O)[C@H](Cc1c[nH]cn1)NC(=O)[C@@H](NC(=O)[C@H](Cc1ccc(O)cc1)NC(=O)[C@@H](NC(=O)[C@H](CCCN=C(N)N)NC(=O)C(C)(C)N)C(C)C)[C@@H](C)CC)C(=O)O (stereo not given in full) — lower, < 0.1
- CC[C@H](C)[C@H](NC(=O)[C@@H]1CCCN1C(=O)[C@H](Cc1c[nH]cn1)NC(=O)[C@@H](NC(=O)[C@H](Cc1ccc(O)cc1)NC(=O)[C@@H](NC(=O)[C@H](CCCN=C(N)N)NC(=O)CNC)C(C)C)[C@@H](C)CC)C(=O)O — lower, 0.1
- CC[C@H](C)[C@H](NC(=O)[C@H](Cc1ccc(O)cc1)NC(=O)[C@@H](NC(=O)[C@H](CCCN=C(N)N)NC(=O)CNC)C(C)C)C(=O)N[C@@H](Cc1c[nH]cn1)C(=O)N1CCCC[C@@H]1C(=O)N[C@@H](Cc1ccccc1)C(=O)O — higher, 184
- CC[C@@H](C)[C@H](NC(=O)[C@H]1CCCCN1C(=O)[C@H](Cc1c[nH]cn1)NC(=O)[C@@H](NC(=O)[C@H](Cc1ccc(O)cc1)NC(=O)[C@@H](NC(=O)[C@H](CCCN=C(N)N)NC(=O)CNC)C(C)C)[C@@H](C)CC)C(=O)O — lower, < 0.1
- CC[C@H](C)[C@H](NC(=O)[C@H](Cc1ccc(O)cc1)NC(=O)[C@@H](NC(=O)[C@@H](N)CCCN=C(N)N)C(C)C)C(=O)N[C@@H](Cc1c[nH]cn1)C(=O)N1CCC1C(=O)N[C@@H](Cc1ccccc1)C(=O)O (stereo not given in full) — higher, 35
- CC[C@@H](C)[C@H](NC(=O)C1CCN1C(=O)[C@H](Cc1c[nH]cn1)NC(=O)[C@@H](NC(=O)[C@H](Cc1ccc(O)cc1)NC(=O)[C@@H](NC(=O)[C@H](CCCN=C(N)N)NC(=O)CNC)C(C)C)[C@@H](C)CC)C(=O)O (stereo not given in full) — lower, < 0.1
